The results in this text go back to ChEMBL document CHEMBL1155250, “Novel 1-aminoethyl-3-arylsulfonyl-1H-pyrrolo[2,3-b]pyridines are potent 5-HT(6) agonists” (Bioorg Med Chem, 2009).

Experiment [1] has as its target T1, 5-hydroxytryptamine receptor 1F (Homo sapiens) (UniProt P30939).
T1 sequence (whole entry): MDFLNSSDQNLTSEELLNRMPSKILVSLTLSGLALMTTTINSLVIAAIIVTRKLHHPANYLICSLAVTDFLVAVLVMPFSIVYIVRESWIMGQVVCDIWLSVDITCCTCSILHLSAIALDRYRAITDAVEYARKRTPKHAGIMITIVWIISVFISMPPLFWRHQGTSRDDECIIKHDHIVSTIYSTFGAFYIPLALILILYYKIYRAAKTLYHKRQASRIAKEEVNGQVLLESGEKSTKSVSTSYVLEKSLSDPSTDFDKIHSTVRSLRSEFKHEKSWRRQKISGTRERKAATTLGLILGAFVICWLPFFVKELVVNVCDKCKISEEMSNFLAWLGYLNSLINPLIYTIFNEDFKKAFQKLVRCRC
Kind of experiment: Displacement of [3H]5-HT from human cloned 5HT1F receptor expressed in CHO cells at 1 uM. It counts as cell-based. The essentials: (§1)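 Human 5-HT1B, 5-HT1D and 5-HT1F receptors were stably expressed in CHO cells and labelled with [3H]-5-HT. Results are given as percent inhibition at a single 1 µM concentration.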

For experiment [2], the target named is 5-hydroxytryptamine receptor 2A (Homo sapiens, UniProt P28223). The experiment can be described thus: Displacement of [125I]DOI from human cloned 5HT2A receptor expressed in CHO cells. Format: cell-based. The essentials:
(§2)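 Binding selectivity used stably expressed human receptors, 5-HT in CHO cells and dopamine in CHO-K1. Radioligands: [125I]DOI for 5-HT2A (agonist radioligand), [3H]-5-HT for 5-HT2C, [3H]LSD for 5-HT7, [3H]spiperone for D2, D3 and D4. Values are IC50 in nM.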

The target in experiment [3] is T2, 5-hydroxytryptamine receptor 6 (Homo sapiens, UniProt P50406). Kind of experiment: Agonist activity at human cloned 5HT6 receptor expressed in HeLa cells assessed as induction of adenylyl cyclase activity by RIA relative to serotonin. Format: functional, cell-based. The essentials:
(§3)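 Transfected HeLa cells expressing human 5-HT6 were washed with Krebs buffer and preincubated 5 min at 37 °C in Krebs with 500 µM IBMX. They were then stimulated 10 min at 37 °C with compound over 0.1–10000 nM. Agonist potency came from concentration–response curves, and percent efficacy was taken relative to a serotonin maximal response.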

Experiment [4] is filed under the species Homo sapiens. The experiment can be described thus: Selectivity ratio of IC50 for human cloned 5HT1B receptor to human cloned 5HT6 receptor.
The species named for experiment [5] is Homo sapiens. Kind of experiment: Selectivity ratio of IC50 for human cloned 5HT1F receptor to human cloned 5HT6 receptor.
The target in experiment [6] is T2, 5-hydroxytryptamine receptor 6. Kind of experiment: Agonist activity at human cloned 5HT6 receptor expressed in HeLa cells assessed as induction of adenylyl cyclase activity by RIA. It counts as functional, cell-based. The essentials:
as §3

For experiment [7] the target is unchanged. The experiment can be described thus: Displacement of [3H]LSD from human cloned 5HT6 receptor expressed in HeLa cells. It counts as cell-based. The essentials:
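Radioligand binding used human 5-HT6 receptor stably expressed in HeLa cells with [3H]LSD as the radioligand. Affinity is reported as Ki.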
In general terms: In a radioligand displacement assay an active substance lowers the binding of a labelled ligand.

For experiment [8], the species on record is Homo sapiens. The experiment can be described thus: Selectivity ratio of IC50 for human cloned 5HT7 receptor to human cloned 5HT6 receptor.
The target in experiment [9] is 5-hydroxytryptamine receptor 1B (Homo sapiens) (UniProt P28222). Kind of experiment: Displacement of [3H]5-HT from human cloned 5HT1B receptor expressed in CHO cells at 1 uM. Format: cell-based. The essentials:
as §1

Experiment [10] is filed under the species Homo sapiens. The experiment can be described thus: Selectivity ratio of IC50 for human cloned 5HT2C receptor to human cloned 5HT6 receptor.
The species entered for experiment [11] is Homo sapiens. The experiment can be described thus: Selectivity ratio of IC50 for human cloned dopamine D2 receptor to human cloned 5HT6 receptor.
For experiment [12], the target named is T3, 5-hydroxytryptamine receptor 2C (Homo sapiens, UniProt P28335).
T3 sequence (P28335 whole entry): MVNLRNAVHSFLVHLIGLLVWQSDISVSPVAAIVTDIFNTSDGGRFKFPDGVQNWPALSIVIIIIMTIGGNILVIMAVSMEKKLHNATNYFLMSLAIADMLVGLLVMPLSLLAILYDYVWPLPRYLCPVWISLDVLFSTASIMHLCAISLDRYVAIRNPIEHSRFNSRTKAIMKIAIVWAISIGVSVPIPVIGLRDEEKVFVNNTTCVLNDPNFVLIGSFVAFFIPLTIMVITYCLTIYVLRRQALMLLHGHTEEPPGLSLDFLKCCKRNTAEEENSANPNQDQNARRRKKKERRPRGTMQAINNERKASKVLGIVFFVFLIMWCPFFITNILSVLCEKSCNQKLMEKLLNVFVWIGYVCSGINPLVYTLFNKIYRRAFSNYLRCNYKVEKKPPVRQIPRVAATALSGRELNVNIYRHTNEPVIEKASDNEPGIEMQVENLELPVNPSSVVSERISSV
Kind of experiment: Displacement of [3H]5-HT from human cloned 5HT2C receptor expressed in CHO cells. It counts as cell-based. The essentials: as §2

Experiment [13] is filed under the species Homo sapiens. The experiment can be described thus: Selectivity ratio of IC50 for human cloned dopamine D4 receptor to human cloned 5HT6 receptor.
The species entered for experiment [14] is Homo sapiens. The experiment can be described thus: Selectivity ratio of IC50 for human cloned 5HT2A receptor to human cloned 5HT6 receptor.
The next experiment concerns the target D(2) dopamine receptor (Homo sapiens, UniProt P14416). The experiment can be described thus: Displacement of [3H]spiperone from human cloned dopamine D2 receptor expressed in CHO-K1 cells. Format: cell-based. The essentials:
as §2

For a further experiment, the target named is D(3) dopamine receptor (Homo sapiens, UniProt P35462). The experiment can be described thus: Displacement of [3H]spiperone from human cloned dopamine D3 receptor expressed in CHO-K1 cells. Format: cell-based. The essentials:
as §2

The target in experiment [15] is 5-hydroxytryptamine receptor 1D (Homo sapiens) (UniProt P28221). Kind of experiment: Displacement of [3H]5-HT from human cloned 5HT1D receptor expressed in CHO cells at 1 uM. Format: cell-based. The essentials: as §1
The species named for experiment [16] is Homo sapiens. The experiment can be described thus: Selectivity ratio of IC50 for human cloned 5HT1D receptor to human cloned 5HT6 receptor.
In experiment [17] the target is 5-hydroxytryptamine receptor 7 (Homo sapiens, UniProt P34969). The experiment can be described thus: Displacement of [3H]LSD from human cloned 5HT7 receptor expressed in CHO cells. Format: cell-based. The essentials: as §2
The next experiment has as its target T4, D(4) dopamine receptor (Homo sapiens, UniProt P21917).
T4 sequence (P21917 whole entry): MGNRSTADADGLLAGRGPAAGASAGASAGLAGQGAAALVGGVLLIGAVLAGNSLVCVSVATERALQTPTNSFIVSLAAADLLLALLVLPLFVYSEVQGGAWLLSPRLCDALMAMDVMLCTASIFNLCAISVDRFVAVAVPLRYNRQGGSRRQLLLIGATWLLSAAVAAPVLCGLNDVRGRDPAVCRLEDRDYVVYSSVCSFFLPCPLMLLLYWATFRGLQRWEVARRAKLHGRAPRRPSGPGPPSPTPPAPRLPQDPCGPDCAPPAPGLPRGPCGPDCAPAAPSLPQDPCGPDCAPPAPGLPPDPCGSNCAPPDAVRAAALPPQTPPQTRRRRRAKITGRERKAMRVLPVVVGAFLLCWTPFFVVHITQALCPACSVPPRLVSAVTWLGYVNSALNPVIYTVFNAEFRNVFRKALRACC
Kind of experiment: Displacement of [3H]spiperone from human cloned dopamine D4 receptor expressed in CHO-K1 cells. Format: cell-based. The essentials: as §2

The species named for experiment [18] is Homo sapiens. Kind of experiment: Selectivity ratio of IC50 for human cloned dopamine D3 receptor to human cloned 5HT6 receptor.
The subject of experiment [19] is Rattus norvegicus. Kind of experiment: Inhibition of schedule-induced polydipsia in po dosed Sprague-Dawley rat assessed as reduction of adjunctive drinking behavior. Format: functional. The essentials: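 In the schedule-induced polydipsia model, rats were dosed orally at 30, 56 and 100 mg/kg against a vehicle group. Adjunctive drinking was measured, an ED50 was derived, and comparison with vehicle used P < 0.05.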

Experiment [20] relates to Rattus norvegicus. Kind of experiment: Increase in extracellular glutamate level in Sprague-Dawley rat frontal cortex at 30 mg/kg, sc. It counts as functional, organism-based. Details: dose 30 mg/kg. The essentials:
(§4)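 Rats received a single acute subcutaneous dose of 30 mg/kg. Extracellular GABA and glutamate in frontal cortex were followed over time from about −100 to 350 min around dosing and compared with vehicle-treated animals, with significance set at P < 0.05.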

Experiment [21] concerns Rattus norvegicus. The experiment can be described thus: Increase in extracellular GABA level in Sprague-Dawley rat frontal cortex at 30 mg/kg, sc. Format: functional, organism-based. Details: dose 30 mg/kg. The essentials:
as §4

pEC50, pIC50, pKi: −log10 of the molar value. Activity calls are given as the source filed them. The rule behind the calls is not given here.

T2 sequence (P50406 whole entry): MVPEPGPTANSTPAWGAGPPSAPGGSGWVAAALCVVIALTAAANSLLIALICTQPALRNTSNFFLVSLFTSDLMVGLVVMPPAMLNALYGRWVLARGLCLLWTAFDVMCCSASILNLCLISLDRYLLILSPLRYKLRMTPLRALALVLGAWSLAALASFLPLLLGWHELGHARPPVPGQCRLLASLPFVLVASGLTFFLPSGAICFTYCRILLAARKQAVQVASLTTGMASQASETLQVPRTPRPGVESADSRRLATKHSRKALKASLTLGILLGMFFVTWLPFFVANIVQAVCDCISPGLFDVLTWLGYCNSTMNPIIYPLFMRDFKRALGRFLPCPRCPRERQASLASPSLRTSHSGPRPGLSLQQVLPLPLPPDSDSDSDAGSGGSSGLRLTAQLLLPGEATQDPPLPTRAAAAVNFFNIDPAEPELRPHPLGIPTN
D(3) dopamine receptor, sequence (P35462 whole entry): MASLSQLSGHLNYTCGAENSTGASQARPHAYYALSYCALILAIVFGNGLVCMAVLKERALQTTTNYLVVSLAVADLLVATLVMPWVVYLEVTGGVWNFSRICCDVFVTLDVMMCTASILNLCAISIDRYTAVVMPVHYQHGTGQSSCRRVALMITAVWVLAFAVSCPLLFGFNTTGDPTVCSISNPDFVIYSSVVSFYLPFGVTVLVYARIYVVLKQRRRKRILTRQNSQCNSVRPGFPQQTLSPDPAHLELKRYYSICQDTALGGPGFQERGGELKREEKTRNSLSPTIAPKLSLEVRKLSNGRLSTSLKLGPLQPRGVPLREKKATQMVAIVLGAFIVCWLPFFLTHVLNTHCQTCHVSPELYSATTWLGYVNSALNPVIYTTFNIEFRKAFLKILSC
5-hydroxytryptamine receptor 1D (Homo sapiens), sequence (P28221 whole entry): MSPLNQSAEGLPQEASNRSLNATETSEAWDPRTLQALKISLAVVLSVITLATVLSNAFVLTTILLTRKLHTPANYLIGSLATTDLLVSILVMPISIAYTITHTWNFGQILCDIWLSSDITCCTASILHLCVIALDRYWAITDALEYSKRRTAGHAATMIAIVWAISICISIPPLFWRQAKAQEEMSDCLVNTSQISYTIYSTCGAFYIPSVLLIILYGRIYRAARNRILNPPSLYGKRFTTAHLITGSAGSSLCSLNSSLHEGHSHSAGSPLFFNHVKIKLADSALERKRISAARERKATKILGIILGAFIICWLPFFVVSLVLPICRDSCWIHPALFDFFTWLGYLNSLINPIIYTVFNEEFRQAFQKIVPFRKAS
5-hydroxytryptamine receptor 7, sequence (P34969 whole entry): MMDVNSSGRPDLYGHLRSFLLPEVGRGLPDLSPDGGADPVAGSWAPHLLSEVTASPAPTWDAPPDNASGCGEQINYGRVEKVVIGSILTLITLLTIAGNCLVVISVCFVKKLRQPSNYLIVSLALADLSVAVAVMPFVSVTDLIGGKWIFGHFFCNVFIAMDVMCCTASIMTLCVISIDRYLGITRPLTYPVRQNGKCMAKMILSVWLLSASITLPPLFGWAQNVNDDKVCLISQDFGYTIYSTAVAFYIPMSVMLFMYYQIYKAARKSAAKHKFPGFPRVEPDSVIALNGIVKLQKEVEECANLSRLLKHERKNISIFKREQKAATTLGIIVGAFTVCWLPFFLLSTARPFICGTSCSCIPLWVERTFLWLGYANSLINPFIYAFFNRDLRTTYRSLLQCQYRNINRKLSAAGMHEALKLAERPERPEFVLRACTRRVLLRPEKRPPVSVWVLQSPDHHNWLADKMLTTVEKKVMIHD
5-hydroxytryptamine receptor 2A, sequence (P28223 whole entry): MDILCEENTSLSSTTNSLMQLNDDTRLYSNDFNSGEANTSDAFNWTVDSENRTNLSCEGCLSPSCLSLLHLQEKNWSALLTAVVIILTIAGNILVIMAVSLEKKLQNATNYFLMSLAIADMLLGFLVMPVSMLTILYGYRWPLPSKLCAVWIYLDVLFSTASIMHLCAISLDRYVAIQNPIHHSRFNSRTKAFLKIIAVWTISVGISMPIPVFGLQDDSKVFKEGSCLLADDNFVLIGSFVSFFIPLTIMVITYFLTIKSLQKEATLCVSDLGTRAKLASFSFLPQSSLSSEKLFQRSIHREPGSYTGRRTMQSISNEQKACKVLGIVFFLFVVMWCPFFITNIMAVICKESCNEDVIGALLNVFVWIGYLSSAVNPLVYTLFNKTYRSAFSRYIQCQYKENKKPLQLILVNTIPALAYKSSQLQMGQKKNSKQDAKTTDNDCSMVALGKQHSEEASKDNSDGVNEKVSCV
D(2) dopamine receptor, sequence (P14416 whole entry): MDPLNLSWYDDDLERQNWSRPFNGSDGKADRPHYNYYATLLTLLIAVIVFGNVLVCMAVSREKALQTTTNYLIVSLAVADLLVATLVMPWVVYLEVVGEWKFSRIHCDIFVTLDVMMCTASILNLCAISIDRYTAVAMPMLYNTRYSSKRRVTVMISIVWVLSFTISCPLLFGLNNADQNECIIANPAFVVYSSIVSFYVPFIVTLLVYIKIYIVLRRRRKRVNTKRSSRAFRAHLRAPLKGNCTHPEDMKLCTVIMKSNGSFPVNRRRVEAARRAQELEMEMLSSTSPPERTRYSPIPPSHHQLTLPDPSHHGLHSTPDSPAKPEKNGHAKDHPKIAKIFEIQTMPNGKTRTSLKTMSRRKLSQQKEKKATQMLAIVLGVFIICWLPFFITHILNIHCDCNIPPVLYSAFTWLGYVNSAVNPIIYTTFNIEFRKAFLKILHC
5-hydroxytryptamine receptor 1B (Homo sapiens), sequence (P28222 whole entry): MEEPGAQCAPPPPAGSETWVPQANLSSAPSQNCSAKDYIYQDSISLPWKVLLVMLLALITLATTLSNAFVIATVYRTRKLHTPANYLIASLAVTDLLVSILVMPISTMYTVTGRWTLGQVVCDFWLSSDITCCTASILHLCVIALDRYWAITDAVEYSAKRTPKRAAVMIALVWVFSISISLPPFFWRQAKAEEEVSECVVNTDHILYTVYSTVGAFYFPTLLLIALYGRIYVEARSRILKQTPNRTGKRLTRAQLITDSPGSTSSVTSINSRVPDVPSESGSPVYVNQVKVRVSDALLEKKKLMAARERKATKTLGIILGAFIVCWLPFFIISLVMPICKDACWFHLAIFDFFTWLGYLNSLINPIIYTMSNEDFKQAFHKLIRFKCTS

One may read the inhibition as the drop in the measured response relative to a control, in per cent. In general, pIC50 refers to the IC50 on a negative log10 scale, so that one unit is a factor of ten. A higher pIC50 goes with a low IC50. One may read the Emax as the size of the effect at its maximum, as opposed to the concentration needed. For orientation: pEC50 means −log10 of the EC50, conventionally taken in molar units. For orientation: pKi means the negative decadic logarithm of the Ki, by convention in mol/L. With `CN(C)CCn1cc(S(=O)(=O)c2cccc(Cl)c2)c2cccnc21`, the results for the inhibition in experiment [1], in experiment [9] and in [15] were 29%, 46% and 10%, respectively. In addition, the negative logarithm of the IC50 (pIC50) is 6.88 in experiment [2]; 6.32 in experiment [12]; under 5.30 at D(2) dopamine receptor; under 5.30 at D(3) dopamine receptor; 5.91 in experiment [17]; under 5.30 at D(4) dopamine receptor. In addition, in experiment [3], the Emax was determined as 86%. The Ratio IC50 in the experiment filed under Homo sapiens [4], in the experiment filed under Homo sapiens [5], in the experiment filed under Homo sapiens [8], in the experiment listed under Homo sapiens [10], in the experiment listed under Homo sapiens [11] and in the experiment listed under Homo sapiens [13] was over 50 throughout. Also, the Ratio IC50 in the experiment listed under Homo sapiens [14], in the experiment filed under Homo sapiens [16] and in the experiment filed under Homo sapiens [18] was over 50 in each case. Also, the pEC50 in experiment [6] was 7.82. This molecule also had a pKi in experiment [7] of 8.64.

By ED50 is commonly meant the dose that gives a 50% effect, or the effect in half of the subjects. On to `CN(C)CCn1cc(S(=O)(=O)c2cccc(F)c2)c2cccnc21`, for which the inhibition in experiment [1] was 22%; in [9] it was 30%; in experiment [15], 16%. Moreover, the pIC50 in experiment [2] was 6.45; in experiment [12] it was 6.19; at D(2) dopamine receptor it was under 5.30; at D(3) dopamine receptor, under 5.30; in [17], 5.32; on D(4) dopamine receptor, under 5.30. Moreover, in the experiment with Rattus norvegicus [19], the ED50 stood at 89.5 mg/kg. In the experiment on Rattus norvegicus [20], the outcome was inactive. In addition, in experiment [3], the Emax is 100%. Further, in the experiment with Rattus norvegicus [21], the outcome was Active.
